Assay results published in ChEMBL document CHEMBL4312000, “Discovery of coumarin-derived imino sulfonates as a novel class of potential cardioprotective agents” (Eur J Med Chem, 2019).
Activity calls are given as the source filed them. The rule behind the calls is not given here.

Assays:
H9c2 [1] = test: Cardioprotective activity against rat H9c2 cells assessed as reduction in H2O2-induced cell death at 20 uM incubated for 24 hrs followed by H2O2 stimulation and measured after 2 hrs by MTT assay; type: functional, cell-based
Summary of the method: (§1)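 Serum-starved H9c2 cells in DMEM/F12 with 10% FBS were seeded at 5×10^3 cells/well and attached overnight. They were pretreated 24 h with compound at 2.5, 5, 10 or 20 µM, then exposed to 250 µM H2O2 for 2 h. MTT (4 mg/mL) ran 4 h at 37 °C, formazan was dissolved in DMSO, and OD was read at 490 nm. Viability is % of untreated control, from three independent experiments, mean ± SD.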

H9c2 [2] = test: Cytotoxicity against rat H9c2 cells assessed as reduction in cell viability at 0.1 to 100 uM incubated for 24 hrs by MTT assay; type: cell-based; conditions: h9c2, 24 h
Summary of the method: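 H9c2 cells were seeded at 5×10^3 cells/well, attached overnight and given compound at 0.1, 1, 10 or 100 µM for 24 h, with 0.01% DMSO medium as control. Compounds were DMSO stocks diluted in medium. MTT (4 mg/mL, 4 h, 37 °C) was read at OD 490 nm after DMSO solubilisation. Viability is % of control, from three experiments.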

H9c2 [3] = test: Cardioprotective activity against rat H9c2 cells assessed as reduction in H2O2-induced cell death at 2.5 uM incubated for 24 hrs followed by H2O2 stimulation and measured after 2 hrs by MTT assay; type: functional, cell-based; summary of the method: as §1
H9c2 [4] = test: Cardioprotective activity against rat H9c2 cells assessed as reduction in H2O2-induced cell death at 5 uM incubated for 24 hrs followed by H2O2 stimulation and measured after 2 hrs by MTT assay; type: functional, cell-based; summary of the method: as §1
H9c2 [5] = test: Cardioprotective activity against rat H9c2 cells assessed as reduction in H2O2-induced cell death at 10 uM incubated for 24 hrs followed by H2O2 stimulation and measured after 2 hrs by MTT assay; type: functional, cell-based; summary of the method: as §1
H9c2 [6] = test: Cardioprotective activity against rat H9c2 cells assessed as reduction in H2O2-induced LDH release at 10 uM incubated for 24 hrs followed by H2O2 stimulation and measured after 2 hrs by LDH release assay; type: functional, cell-based
Summary of the method: (§2)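 Cells were cultured in DMEM/F12 with 10% FBS and serum-starved, then pre-incubated 24 h with compound at 10 or 20 µM before 2 h with 250 µM H2O2. LDH release rate was measured with a cytotoxicity detection kit by absorbance at 490 nm. Three independent experiments, mean ± SD, one-way ANOVA with Tukey test.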

H9c2 [7] = test: Cardioprotective activity against rat H9c2 cells assessed as reduction in H2O2-induced LDH release at 20 uM incubated for 24 hrs followed by H2O2 stimulation and measured after 2 hrs by LDH release assay; type: functional, cell-based; summary of the method: as §2
H9c2 [8] = test: Increase in H2O2-induced Nrf2 expression in rat H9c2 cells at 20 uM incubated for 24 hrs followed by H2O2 stimulation and measured after 2 hrs by Western blot analysis; type: functional, cell-based
Summary of the method: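 Pretreatment was 20 µM for 24 h, then 250 µM H2O2 for 2 h. Cytoplasmic and nuclear fractions were extracted for Western blot: 5% milk/TBS-0.1% Tween blocking 2 h, primary antibodies overnight at 4 °C, HRP anti-rabbit secondary (1:5000) 2 h. Signals were normalised to Lamin B1 (nuclear) or GAPDH (cytoplasmic), n=3, mean ± SD.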

H9c2 [9] = test: Inhibition of H2O2-induced ROS accumulation in rat H9c2 cells at 10 uM incubated for 24 hrs followed by H2O2 stimulation and measured after 2 hrs by DHE staining based fluorescence microscopy; type: functional, cell-based
Summary of the method: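 H9c2 cells at 2.5×10^5 cells/well attached overnight, were preincubated 24 h with 10 µM, then given H2O2 (250 µM) for 2 h. Dihydroethidium (5 µM) was loaded for 30 min at 37 °C. Ethidium fluorescence (ex 488/em […] nm) was imaged by fluorescence microscopy at 200×.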

[10] = target: T1, Nuclear factor erythroid 2-related factor 2 (Rattus norvegicus) (UniProt O54968); test: Activation of Nrf2 in rat H9c2 cells assessed as induction of Nrf2 nuclear translocation incubated for 24 hrs followed by H2O2 stimulation and measured after 2 hrs by Western blot analysis; type: cell-based
T1 sequence (whole entry): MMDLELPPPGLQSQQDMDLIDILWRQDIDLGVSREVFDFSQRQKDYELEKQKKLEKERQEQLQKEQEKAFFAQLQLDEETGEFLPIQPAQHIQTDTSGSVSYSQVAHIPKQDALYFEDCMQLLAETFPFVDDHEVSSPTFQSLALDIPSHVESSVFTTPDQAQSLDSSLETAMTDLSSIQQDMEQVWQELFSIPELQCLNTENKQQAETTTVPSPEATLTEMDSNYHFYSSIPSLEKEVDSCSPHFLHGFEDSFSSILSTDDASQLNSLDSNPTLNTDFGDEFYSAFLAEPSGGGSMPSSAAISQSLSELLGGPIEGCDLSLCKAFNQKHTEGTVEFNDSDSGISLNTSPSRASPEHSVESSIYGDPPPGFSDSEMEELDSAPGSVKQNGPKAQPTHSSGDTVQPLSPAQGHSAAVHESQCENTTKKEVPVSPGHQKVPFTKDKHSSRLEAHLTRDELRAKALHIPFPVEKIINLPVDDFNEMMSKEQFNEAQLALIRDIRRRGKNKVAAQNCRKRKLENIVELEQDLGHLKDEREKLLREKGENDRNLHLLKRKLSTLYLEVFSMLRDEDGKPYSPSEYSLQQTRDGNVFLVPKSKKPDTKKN

[11] = target: T1, Nuclear factor erythroid 2-related factor 2 (Rattus norvegicus); test: Activation of Nrf2 in rat H9c2 cells assessed as upregulation of HO1 incubated for 24 hrs followed by H2O2 stimulation and measured after 2 hrs by Western blot analysis; type: cell-based
[12] = target: T1, Nuclear factor erythroid 2-related factor 2 (Rattus norvegicus); test: Activation of Nrf2 in rat H9c2 cells assessed as upregulation of NQO1 incubated for 24 hrs followed by H2O2 stimulation and measured after 2 hrs by Western blot analysis; type: cell-based
[13] = target: T1, Nuclear factor erythroid 2-related factor 2 (Rattus norvegicus); test: Activation of Nrf2 in rat H9c2 cells assessed as induction of Nrf2 nuclear translocation at 10 uM incubated for 24 hrs followed by H2O2 stimulation and measured after 2 hrs by Western blot analysis; type: cell-based
[14] = target: T1, Nuclear factor erythroid 2-related factor 2 (Rattus norvegicus); test: Activation of Nrf2 in rat H9c2 cells assessed as upregulation of HO1 at 10 uM incubated for 24 hrs followed by H2O2 stimulation and measured after 2 hrs by Western blot analysis; type: cell-based
[15] = target: T1, Nuclear factor erythroid 2-related factor 2 (Rattus norvegicus); test: Activation of Nrf2 in rat H9c2 cells assessed as upregulation of NQO1 at 10 uM incubated for 24 hrs followed by H2O2 stimulation and measured after 2 hrs by Western blot analysis; type: cell-based

Compound: O=S1(=O)N=Cc2ccccc2O1
- Activity (H9c2 [1]): Active

Compound: O=S1(=O)N=Cc2c(F)cccc2O1
- Activity (H9c2 [1]): Active

Compound: O=S1(=O)N=Cc2cc(Cl)ccc2O1
- Activity (H9c2 [1]): Active

Compound: CC(C)(C)c1cccc2c1OS(=O)(=O)N=C2
- Activity (H9c2 [1]): inactive

Compound: O=S1(=O)N=Cc2c(ccc3ccccc23)O1
- Activity (H9c2 [1]): Active

Compound: O=S1(=O)N=Cc2ccc(Cl)cc2O1
- Activity (H9c2 [1]): Active
- Activity (H9c2 [2]): Non-Toxic
- Activity (H9c2 [3]): inactive
- Activity (H9c2 [4]): Active
- Activity (H9c2 [5]): Active
- Activity (H9c2 [6]): Active
- Activity (H9c2 [7]): Active
- Activity (H9c2 [8]): Active
- inhibition (H9c2 [9]): Active
- Activity [10]: Dose-dependent effect
- Activity [11]: Dose-dependent effect
- Activity [12]: Dose-dependent effect
- Activity [13]: Active
- Activity [14]: Active
- Activity [15]: Active

Compound: O=S1(=O)N=Cc2cccc(Cl)c2O1
- Activity (H9c2 [1]): Active

Compound: Cc1ccc2c(c1)C=NS(=O)(=O)O2
- Activity (H9c2 [1]): Active

Compound: COc1ccc2c(c1)OS(=O)(=O)N=C2
- Activity (H9c2 [1]): Active

Compound: O=c1cc(-c2ccc(O)c(O)c2)oc2cc(O)cc(O)c12
- Activity (H9c2 [1]): Active
- Activity (H9c2 [3]): inactive
- Activity (H9c2 [5]): Active
- Activity [13]: Active
- Activity [14]: Active
- Activity [15]: Active

Compound: COc1ccc2c(c1)C=NS(=O)(=O)O2
- Activity (H9c2 [1]): Active

Compound: O=S1(=O)N=Cc2cccc(F)c2O1
- Activity (H9c2 [1]): Active

Compound: Cc1ccc2c(c1)OS(=O)(=O)N=C2
- Activity (H9c2 [1]): Active

Compound: CCN(CC)c1ccc2c(c1)OS(=O)(=O)N=C2
- Activity (H9c2 [1]): Active

Compound: O=S1(=O)N=Cc2ccc(F)cc2O1
- Activity (H9c2 [1]): Active
- Activity (H9c2 [2]): Non-Toxic
- Activity (H9c2 [3]): inactive
- Activity (H9c2 [5]): Active
- Activity (H9c2 [6]): inactive
- Activity (H9c2 [7]): Active

Compound: COc1cccc2c1OS(=O)(=O)N=C2
- Activity (H9c2 [1]): Active

Compound: O=S1(=O)N=Cc2cc(Br)ccc2O1
- Activity (H9c2 [1]): Active
- Activity (H9c2 [2]): Non-Toxic
- Activity (H9c2 [3]): inactive
- Activity (H9c2 [5]): Active
- Activity (H9c2 [6]): inactive
- Activity (H9c2 [7]): Active
